High-throughput results as filed in PubChem.
Sampled rows, rich in hits. Any-hit rate of the full collection: about 3%.
PGC1a acetyl inh: lowers PGC1a acetylation signal in U2OS cells; 0.17% of 350,000 active; inhibition, % at 15.6 µM; AlphaScreen anti-acetyl-lysine; with virally co-expressed GCN5 acetyltransferase; AID 651687;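 active means every replicate shows inhibition of at least 40%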;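 further: 0% = neutral control wells and 100% = positive control wells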
Statin myotox sup: protects C2C12 myotubes from simvastatin toxicity. ATP luminescence, 48 h; scaled: DMSO 0, geranylgeraniol control 100. rescue of ATP level, % at 7.49 µM. 0.78% of 330,000 active;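 active means mean ATP rescue above about 67%, or every replicate alone reaching that limit, limit read from the data, passing the limit was not always enough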;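 further: myotubes were challenged with 10 µM simvastatin during compound exposure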
SIRT5 inh: sirtuin-5 (human) deacylase inhibition. Q9NXA8. Purified SirT5, succinyl-peptide AMC, trypsin-coupled fluorescence. inhibition, % at 15 µM. 1.1% of 330,000 active. AID 652115; in the data active means inhibition above about 15%
Target sequence (Q9NXA8 whole entry, looked up): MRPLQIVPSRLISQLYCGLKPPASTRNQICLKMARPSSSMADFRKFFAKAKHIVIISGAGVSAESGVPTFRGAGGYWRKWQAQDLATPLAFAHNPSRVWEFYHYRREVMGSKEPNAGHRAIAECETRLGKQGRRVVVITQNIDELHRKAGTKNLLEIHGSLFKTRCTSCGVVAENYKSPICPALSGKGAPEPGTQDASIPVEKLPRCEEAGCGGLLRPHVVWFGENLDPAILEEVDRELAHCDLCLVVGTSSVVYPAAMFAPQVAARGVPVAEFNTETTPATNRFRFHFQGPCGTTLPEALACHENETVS
Ecoli rRNA inh: inhibits bacterial ribosomal RNA function over humanized ribosomes | AID 720706 | GFP signal change (wild-type ribosome), % (no concentration beside the values) | E. coli WT GFP vs humanized-ribosome RFP mutants, fluorescence, 24 h; active compounds read low; DMSO median 0, no signal -100 | 1.6% of 350,000 active;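 active means significant combined selectivity score with lowered wild-type GFP, culture density cut under 30%, mutant RFP and density less affected; inactive means any of these conditions unmet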
Cneo AK release: Cryptococcus neoformans lysis via adenylate kinase release | 0.2% of 360,000 active | lysis activity, % at 15 µM | C. neoformans lysis, adenylate kinase release luminescence, 4 h; normalised: neutral wells 0, clomiphene wells 100;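 active means mean lysis activity across replicates of at least 80%, whatever share of replicates individually reach that level; inactive means mean lysis activity below 80%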
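Material: C. neoformans cells; Schedule: 4 h static compound exposure, 37 °C, read 1 h post-reagent; Measured by: adenylate kinase release luminescence; Read-out: signal increase indicating cell lysis; Controls: Clomiphene as positive lysis control.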
S100A4 MyoIIA: blocks human S100A4 binding to myosin IIA peptide; AID 652163; S100A4/TAMRA-MyoIIA peptide fluorescence polarization; 0.14% of 360,000 active; inhibition, % at 10.7 µM; P26447;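 active means mean inhibition of at least 70% across replicates, with every replicate also reaching that level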
Target sequence (P26447 whole entry, looked up): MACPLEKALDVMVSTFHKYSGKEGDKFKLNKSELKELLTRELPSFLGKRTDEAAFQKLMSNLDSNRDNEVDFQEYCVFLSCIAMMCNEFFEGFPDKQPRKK
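Material: S100A4 monomer protein / Buffer or medium: 50 mM HEPES pH 7.2, 10 mM CaCl2, 100 mM KCl / Times: 5 min incubation before reading / Benchmarks: neutral control DMSO, positive control TFP / Reagent: labelled myosin peptide probe, 5 nM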
* = called active by the depositor; x = not tested or not shown; ! = a repeat was not active.

SMILES	PGC1a acetyl inh	Statin myotox sup	SIRT5 inh	Ecoli rRNA inh	Cneo AK release	S100A4 MyoIIA
C[C@@H]1CCCCO[C@@H](CN(C)C(=O)NC2CCCCC2)[C@H](C)CN([C@@H](C)CO)C(=O)c2cc(NS(=O)(=O)c3cn(C)cn3)ccc2O1	x	2	-1	-1	101*	1
COc1ccc(-c2csc(NC(=S)NC(=O)/C=C/c3ccco3)n2)cc1Br	4	-48	5	-41*	0	-3
C=C1CC[C@@H]2[C@](C)(CO)[C@H](O)CC[C@@]2(C)[C@@H]1/C=C/C1=CCOC1=O	2	-5	-3	-23*	0	-2
O=C(N/N=C/c1ccc(O)c(O)c1)c1ccc(CSc2cccc3cccnc23)cc1	24	-21	-1	-16*	x	9
CN(CC(=O)Nc1ccc(Cl)cc1)CC(=O)Nc1ccc(C(N)=O)cc1	x	x	-2	1	x	9
Cc1ccc(/C=N/c2sc3c(c2C#N)CCC3)s1	-1	120*	x	x	-2	x
COCCNC(=O)C[C@@H]1C[C@@H]2c3cc(NC(=O)C4CCOCC4)ccc3O[C@@H]2[C@H](CO)O1	5	6	0	5	3	-6
O=[N+]([O-])c1c(NCCCO)cc(Sc2nc3ccccc3s2)c2nonc12	58*	-5	1	5	1	-6
Cc1ccc(S(=O)(=O)Oc2cccc(/C=N/n3cnnc3)c2)cc1	x	x	-2	-2	x	19
COc1ccc(C(=O)C2CCN(C(=S)NCCc3ccc(OC)c(OC)c3)CC2)cc1	-6	x	-3	-25*	x	-5
CCNC(=O)COc1cccc2ccccc12	12	0	x	x	-3	x
CCOc1cc(/C=C2\C(=O)N(c3ccc(C(N)=O)cc3)N=C2C)ccc1OC(=O)c1cccs1	9	103*	x	x	-4	x
C[C@H](CO)N1C[C@H](C)[C@@H](CN(C)C(=O)c2ccc(F)cc2)Oc2ncc(C#CCN(C)C)cc2C1=O	4	8	3	3	-4	0
C=CS(=O)(=O)N(Cc1ccccc1)[C@H](CO)CC(C)C	-16	-1	-4	7	-1	1
COc1ccc(CNC(=O)N(C)C[C@@H]2OCc3ccccc3-c3c(n(C)c4ccccc34)C(=O)N([C@@H](C)CO)C[C@@H]2C)cc1	x	x	-1	-19*!	x	-3
C[C@@H]1CN([C@H](C)CO)C(=O)c2cc(-c3ccc(F)cc3)cnc2O[C@H]1CN(C)CC1CCCCC1	-23	-36	6	0	106*	-1
C[C@@H]1CN([C@H](C)CO)C(=O)c2cc(NC(=O)CCC(F)(F)F)ccc2O[C@@H](C)CCCCO[C@H]1CN(C)C(=O)Nc1ccc(C(F)(F)F)cc1	3	x	-1	4	-2	-2
C[C@H]1CN([C@@H](C)CO)C(=O)c2cccc(NS(C)(=O)=O)c2O[C@H]1CN(C)S(=O)(=O)c1cccs1	-5	-84	6	1	1	4
O=C(NCCc1c[nH]c2ccccc12)c1ccc2[nH]c(=O)c(=O)[nH]c2c1	2	2	0	5	-1	0
CC(C)NC(=S)NNc1ncnc2sc3c(c12)CC(C)(C)OC3	7	-8	-3	10	0	-2
O=C(C[C@@H]1CC[C@@H](NC(=O)c2ccc(F)cc2)[C@@H](CO)O1)NCc1ccncn1	14	10	-2	1	-3	1
O=C(Nc1ccccc1)N1C[C@@H]2N[C@H](C1)[C@@H]2c1ccc(/C=C/c2ccccc2)cc1	-38	x	1	-25*	x	-10
Cn1ccnc1SCC(=O)c1ccc(Cl)cc1	-3	11	-15	-32*	2	15
C[C@@H]1CN([C@@H](C)CO)S(=O)(=O)c2ccc(Br)cc2O[C@@H]1CN(C)C(=O)C1CCC1	-7	13	x	1	x	x
O=C(Nc1ccccc1C(F)(F)F)c1ccsc1	x	4	-6	5	5	2
C/C=C/c1ccc([C@@H]2[C@@H](CN(C(=O)COC)C(C)C)N(C(C)=O)[C@H]2CO)cc1	-2	19	17*	0	-4	4
CN1C(=O)c2cc(NS(=O)(=O)c3ccc(Cl)cc3)ccc2OC[C@H]2O[C@@H](CC(=O)N3CCc4ccccc4C3)CC[C@@H]21	-8	49	16*	-6	0	-3
Cc1cccc(N2C(=O)C(O)=C(C(=O)c3cccs3)C2c2ccccc2)n1 (stereo not drawn)	x	x	-1	-32*	x	5
COc1ccc(NC(=O)N(C)C[C@H]2OCCCC[C@@H](C)Oc3ccc(N(C)C)cc3C(=O)N([C@H](C)CO)C[C@H]2C)cc1	10	21	8	-1	112*	-16
